The EternaBench riboswitch data

System: MS2 coat protein
Experiment: apparent Kd, MS2 coat protein; higher = weaker binding; RNA-MaP array; FMN 200 µM where present
Procedure, shortened: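 Designs were transcribed by stalled E. coli RNA polymerase on Illumina sequencing-chip clusters. They were titrated with SNAP-549-labelled MS2 coat protein from 0.7 or 1.5 nM, doubling to 3 µM, without and then with constant ligand. Buffer: 100 mM Tris-HCl pH 7.5, 80 mM KCl, 4 mM MgCl2, BSA, DTT, yeast tRNA, Tween-20. Green signal was normalised to red-channel RNA signal and control-cluster median Fmax. Apparent Kd is the median of filtered per-cluster binding-curve fits.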

[1] = designed as: OFF switch for flavin mononucleotide, no ligand
[2] = ligand present: flavin mononucleotide, designed as: OFF switch for flavin mononucleotide
[3] = designed as: ON switch for flavin mononucleotide, no ligand
[4] = ligand present: flavin mononucleotide, designed as: ON switch for flavin mononucleotide

GGUUAUUGCAAGGAUAUGCUUUUUUUUUAUAUUGCAGAAGGUGCAACAUGAGGAUCACCCAUGUUGGAGGGAUU
apparent Kd [1]: 30.9 nM | apparent Kd [2]: 59.5 nM

ACAUGAUCAGGAUAUACAUGAGGAUCACCCAUGUAAAUAAAAAAAAAACUUUCUUUAUGUAGAAGGGAUCUUGU
apparent Kd [1]: 21 nM | apparent Kd [2]: 30.1 nM

CGGUCCCAUGUGAGGAUAUCGGAGCGAAAAUACUGCGAGAAGGUACAUGAGGAUCACCCAUGUCUCCUAUUGCC
apparent Kd [1]: 16.5 nM | apparent Kd [2]: 32.5 nM

UAUAUAUAGUAAGGAUAUGUAUUUAUUCUAUAAACAGAAGGUACUGACAUGAGGAUCACCCAUGUUUUAGUGUGGGCAUGUAGA
apparent Kd [1]: 39.9 nM | apparent Kd [2]: 38.8 nM

UUGUUAAAUGAAGGAUAUACUUAACAUGAGGAUCACCCAUGUGGUGUUGUGAGUGAGUGAGUUUAGUAGAAGGUCAAUUCUUUU
apparent Kd [1]: 229 nM | apparent Kd [2]: 232 nM

UUCAUCAAGGAAGGAUAUCUAUAUCCAACAUGAGGAUCACCCAUGUUGAGGAUCACCCAUGUAAAGGAGAAGGUUCAUAUAACU
apparent Kd [3]: 58.1 nM | apparent Kd [4]: 50.7 nM

UUUCCACAUGAGGAUCACCCAUGUGAGGAUAUGGAGCGCGACCGCGCGGUCGCGUACACCAGAAGGCGCAUGAU
apparent Kd [1]: 31.9 nM | apparent Kd [2]: 91 nM

UUUUAACAUGAGGAUCACCCAUGUGAGGAUAUCGAAAUUUAUAUUAAUAUUAUUUAAACGAGAAGGCACAUUUU
apparent Kd [1]: 65.2 nM | apparent Kd [2]: 87 nM

AGCAACAUGAGGAUCACCCAUGUUGGUUCGAAAACGGACUCACAGGAUAUGCAACGUGAUCGUUUGCAGAAGGGUGCGUCCUCA
apparent Kd [3]: 18.4 nM | apparent Kd [4]: 28.4 nM

ACAUGAGGAUCACCCAUGUAAUGAUGGGUACUAUAUUAUUCGUAGGAUAUCGUUGUUAGUUUGUGCGAGAAGGACGAUUGCUUU
apparent Kd [1]: 871 nM | apparent Kd [2]: 1060 nM

AGUUGACGAGAAGGAUAUCCGAACCUUUAAAGAGGAGAAGGUCUAUCAACAUGAGGAUCACCCAUGUACAUCGCUCGGGUGUCC
apparent Kd [1]: 82.2 nM | apparent Kd [2]: 306 nM

GUACGUGGACAGAAGGCGACAUGAGGAUCACCCAUGUUGGCUCGGGUAUGACCAAUCCGCAUGAUCGAGGAUAUGUCUGCGGGC
apparent Kd [1]: 199 nM | apparent Kd [2]: 14.8 nM

AUCCGGCGUGUAGGAUAUGGAUCCGAUUAGGAUCCAGAAGGACAUGAGGAUCACCCAUGUACAUGUAAACAGUCAUCACCGGAC
apparent Kd [1]: 11.5 nM | apparent Kd [2]: 136 nM

UUGGACGUCGUAGGAUAUGUAGGAUAUUCCUACAUGAGGAUCACCCAUGUUGACAUGGAAGAAGGACAGAAGAACGAUGUCCAU
apparent Kd [3]: 161 nM | apparent Kd [4]: 4.92 nM

GAGAAGUCAGGAUAUCCAUGGCGGCACUUGCGUGGUGGCGUGGAGAAGGGACAUGAGGAUCACCCAUGUAAAGA
apparent Kd [1]: 52.7 nM | apparent Kd [2]: 36.8 nM

AGUACUACAGGAUAUACAUGAGUGAUACUCAUAUCCCUUCUACAUGAGGAUCACCCAUGUAGAAGGGUAGUACA
apparent Kd [1]: 15.2 nM | apparent Kd [2]: 11.7 nM

AACUCGUCAGGAUAUGCGCACAGAUAAUACGCUACACAAUUGCAGAAGGGACAUGAGGAUCACCCAUGUAAAUA
apparent Kd [1]: 39 nM | apparent Kd [2]: 26.2 nM

GGCUUAAACACAGGAUAUGGCCUUAGAGUGAGGCCAGAAGGGUGAAGUUCUCAUACAUGAGGAUCACCCAUGUCAAGGAGGCUA
apparent Kd [3]: 857 nM | apparent Kd [4]: 201 nM

AGGCUUGCCACAGGAUAUGCUGACAUGAGAGAAGCAGAAGGGUGGUCGACGUUUUGGCGACAUGAGGAUCACCCAUGUUAGCGU
apparent Kd [3]: 178 nM | apparent Kd [4]: 28.3 nM

GAGCGAAAGCUCAAUGUCGAUAGCAGAAGGACAUGCAAUAACAUGAAAACAUGAGGAUCACCCAUGUAGGAUAUGCUAUCGACU
apparent Kd [1]: 6.65 nM | apparent Kd [2]: 44.5 nM

UUAUACGCUGAGGAUAUUAUCACUGAGAGGUGAUGAGAAGGCGGUACAUGAGGAUCACCCAUGUCUAUGGGCAG
apparent Kd [1]: 282 nM | apparent Kd [2]: 240 nM

GCUAUCGAUGUAGGAUAUGCUAGGGAAACCCUGGCAGAAGGACAUGAGGAUCACCCAUGUCAAUGGAUGAAGAGAAGAGAUGGC
apparent Kd [1]: 27.8 nM | apparent Kd [2]: 122 nM

GUAUUUGGUUAGGAUAUUGACUCGAGAUCGAGAUAAGAAGGAGCCACAUGAGGAUCACCCAUGUCUAUCCAAGA
apparent Kd [1]: 27 nM | apparent Kd [2]: 29.6 nM

UGAGCCGGCACUGAGGAUAUUCAUAAUAAAACAUGAGGAUCACCCAUGUAGGCCAGAAGGCCUUGGGAGAAGGCAGGUCGGCUCA
apparent Kd [3]: 257 nM | apparent Kd [4]: 23.3 nM

CGCACUAUACAUGAGGAUCACCCAUGUUAUUAUGAGAUAGUCAGAAGGCAUUGUUUGUGAAAUUAUGAGGAUAUGAAUAGUGCG
apparent Kd [3]: 146 nM | apparent Kd [4]: 79.3 nM

AAACAUGUCCGAGGAUAUCUGGAAACAUUUUCAAGAGAAGGCGGACAUGAGGAUCACCCAUGUCUCUCCUCAUCAACUACAAUU
apparent Kd [1]: 8.31 nM | apparent Kd [2]: 58.1 nM

GCCAUCGCAUGAGGAUAUGGUCAGCUUUGCUGACCAGAAGGCAUGUCAAUAGACAUGAGGAUCACCCAUGUAGUUAAGAUGGCA
apparent Kd [3]: 797 nM | apparent Kd [4]: 54 nM

AUUCCUCCUGUGAGGAUAUGCGUUUCGCACUCGUCGCAGAAGGCACAUGAGGAUCACCCAUGUGAGUUACCAAA
apparent Kd [1]: 14.8 nM | apparent Kd [2]: 20 nM

AAAAAAAAAUCUCAGGAUAUAGAUUAUAGAACAUGAGGAUCACCCAUGUAGUGAAAGAAGAAAAACUAGAAGGGAGGAAAAAAAAA
apparent Kd [3]: 100 nM | apparent Kd [4]: 66.6 nM

GUAGCUAUCGGAGGAUAUUCAUACCGGAAACGGACAUGAGGAUCACCCAUGUGGCGAAAGCCCUGGGAGAAGGCCGAUAGCUAC
apparent Kd [3]: 382 nM | apparent Kd [4]: 259 nM

UAAUUGUGAGGAUAUUCGUUUUUCUCGGAGACGAGAAGAACGGAGAAGGCACAUGAGGAUCACCCAUGUUCCUU
apparent Kd [1]: 18 nM | apparent Kd [2]: 91.7 nM

UCUCGACAUGAGGAUCACCCAUGUCAGGAUAUUGUAUUGGAGGUGUUUAACCUUAUGGCAAGAAGGGAUGUGUG
apparent Kd [1]: 24 nM | apparent Kd [2]: 27.1 nM

UUGGUAUUCGUAGGAUAUCUGUCGCCACCGUGUGGAGAAGGACGAACAUGAGGAUCACCCAUGUAUCAUGGUGUGGGCGUUGUC
apparent Kd [1]: 100 nM | apparent Kd [2]: 106 nM

AUAUAACAUGAGGAUCACCCAUGUCUCUAAAGUCGAGGAUAUGGGCAGGUUAUAUCCGAACCAGAAGGCGGGUUAU
apparent Kd [3]: 315 nM | apparent Kd [4]: 717 nM

AGCUGGUGACAGCAUCCAUCAUGACAUGAGGAUCACCCAUGUAGAAGGCUGUACGGUUACCGUACAGAGGAUAUACAAUGAUGG
apparent Kd [1]: 7.73 nM | apparent Kd [2]: 8.21 nM

GGUACCAACACAGGAUAUGCAAUCCUUUGGGUUGCAGAAGGGUGAAACAUGAGGAUCACCCAUGUGGUGCCAGGGCGUGAGCCC
apparent Kd [3]: 1290 nM | apparent Kd [4]: 104 nM

GCAUGCAAGUAGAAGGUCGGAUAUUUUGAUACCGAAGGAUAUACAGAAUCAUAUCCACAUGAUAACAUGAGGAUCACCCAUGUA
apparent Kd [1]: 21.4 nM | apparent Kd [2]: 26.7 nM

UGAACUUCAGAGAAGGUCGAAUCGCAACGGUUCGAAGGAUAUCUGGAAACAUGAGGAUCACCCAUGUAACCGGGUGGAUGUCCU
apparent Kd [1]: 56.8 nM | apparent Kd [2]: 246 nM

UCCUAACCGUAGAAGGGUGACAUGAGGAUCACCCAUGUGCAGCAGCCGUGAACGGCCAUGCUGCCACAGGAUAUACGGAGGAGU
apparent Kd [3]: 26.1 nM | apparent Kd [4]: 55 nM

AGCUGGUGACAGCAAGAAUUUUAACAUGAGGAUCACCCAUGUAGAAGGCUGUACGGUUACCGUACAGAGGAUAUACAUAGAAAG
apparent Kd [1]: 43.2 nM | apparent Kd [2]: 62.2 nM

CGAGAAAUCGUAGGAUAUGGUGAUGUACAUGAGGAUCACCCAUGUCCGUCUUCUCUCACAAGAUGCCAGAAGGACGAUUUCUGG
apparent Kd [3]: 712 nM | apparent Kd [4]: 122 nM

CAGUAAUUCGAAGGAUAUGGUUACAUGAGGAUCACCCAUGUAUGAUUUGUGAUCUUAAAAUUGAUCCAGAAGGUCGAAUUACUG
apparent Kd [1]: 206 nM | apparent Kd [2]: 330 nM

AAGAUGCGGGUAGGAUAUGGAAAUUAAUAAAGACCAGAAGGACUGGUCACACAACAUGAGGAUCACCCAUGUGUGUGUUGUGAA
apparent Kd [1]: 11.9 nM | apparent Kd [2]: 10.4 nM

UUGUAGGAGACAGGAUAUGUACGGAAGGUUCACGUACAUGAGGAUCACCCAUGUCCAGACUUCAGACAGAAGGGUCACCAGGUG
apparent Kd [3]: 113 nM | apparent Kd [4]: 17.2 nM

UCUACGUAAAUUCAUCAAUACAGAAAGGAUAUGAAAUACAUGAGGAUCACCCAUGUGCAUGGGAAUUAGAAGGUUCAAUUAACU
apparent Kd [1]: 202 nM | apparent Kd [2]: 104 nM

UUUUUGUAAGAGAAGGAGGACUUCAUGAGGAUCACCCAUGUGUUAGUACUUAGGAUAUUUGACAACAUGAGGAUCACCCAUGUC
apparent Kd [3]: 72 nM | apparent Kd [4]: 70.1 nM

ACAUAUAUUCGAGGAUAUCGGUGAUAAAUUUUACGAGAAGGCGAUAAAAGAUAUAAUCUUAUAGACAUGAGGAUCACCCAUGUA
apparent Kd [3]: 27.3 nM | apparent Kd [4]: 27.1 nM

GUAGCUAUCGGAGGAUAUUCAUACCGGAAACGGACAUGAGGAUCACCCAUGUGGCGAAAGCCUUUGGAGAAGGCCGAUAGCUAC
apparent Kd [3]: 3.56 nM | apparent Kd [4]: 3.33 nM
